Screens from PubChem BioAssay.
Rows were chosen to be rich in hits. Some 3.8% of all compounds tested hit in one or more screens of this group.
KCNK3 block: human KCNK3 channel inhibition, primary screen | CHO-KCNK3 thallium flux, FluxOR fluorescence; hits give low values | O14649 | B-score at 10 µM | AID 602410 | hit rate 0.84% among 340,000;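 active = B-score under library mean minus 4 SD, starting fluorescence ratio at most library mean plus 5 SD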;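 note: more negative B-score means stronger inhibition of thallium flux through KCNK3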
hERG rescue: hERG (human) protection from proarrhythmic block | CHO-hERG, FluxOR thallium flux, dofetilide IC70 present | activation (rescue from dofetilide block), less the hit threshold, % at 10 µM | hit rate 0.51% among 310,000 | AID 1511;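 active = activation above the mean of controls blocked by dofetilide plus 5 SD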;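 note: thallium influx through hERG after potassium depolarization seen as dye fluorescence rise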
KCNQ1 inh: inhibitors of human KCNQ1 potassium channel | P51787 | CHO-K1 KCNQ1, FluxOR thallium flux fluorescence; hits give high values | B-score at 10 µM | hit rate 1.3% among 310,000 | AID 2642;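 active = compounds whose thallium flux B-score, printed positive for inhibition, exceeds three library SD while starting fluorescence stays within three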;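 note: channel opened by potassium depolarization with thallium stimulus after 20 min compound exposure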
KCNK9 inh: blocks the human KCNK9 two-pore domain potassium channel; HEK293 KCNK9, FluxOR thallium flux fluorescence; hits give low values; B-score at 10 µM; hit rate 1.2% among 310,000; AID 488922;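 active = ratio B-score over 3 SD below the library mean, with starting fluorescence within 5 SD of its mean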;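 note: negative B-score means less thallium flux so channel inhibition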
Target sequence (Q9NPC2 whole entry, looked up, the tested form may be a part): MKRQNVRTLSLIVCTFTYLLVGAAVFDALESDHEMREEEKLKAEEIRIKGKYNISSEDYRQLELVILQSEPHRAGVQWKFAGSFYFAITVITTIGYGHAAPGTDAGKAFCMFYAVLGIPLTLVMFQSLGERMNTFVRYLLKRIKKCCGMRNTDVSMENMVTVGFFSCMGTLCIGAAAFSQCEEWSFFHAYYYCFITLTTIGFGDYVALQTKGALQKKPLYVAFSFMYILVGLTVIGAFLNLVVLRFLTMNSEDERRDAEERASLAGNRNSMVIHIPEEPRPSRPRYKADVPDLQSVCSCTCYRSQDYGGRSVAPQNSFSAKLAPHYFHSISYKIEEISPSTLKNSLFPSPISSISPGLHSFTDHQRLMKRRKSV
KCNQ1 act: potentiates or activates the human KCNQ1 potassium channel; B-score at 10 µM; hit rate 0.35% among 310,000; P51787; AID 2648; CHO-K1 KCNQ1, thallium flux FluxOR fluorescence; hits give high values;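 active = fluorescence ratio B-score, a plate-corrected score, at least three library SD, with initial intensity B-score within 5 SD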
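Schedule – 37 °C overnight plating, 90-min dark dye load, 20-min compound pretreatment · System – stable KCNQ1 CHO-K1 line · Probe or stimulus – thallium- and potassium-containing depolarizing buffer · Measured by – kinetic FluxOR fluorescence, 10 s baseline plus 110 s post-stimulus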
Kir21 inh: Kir2.1 (mouse) channel inhibition; B-score at 10 µM; hit rate 0.85% among 310,000; HEK293-Kir2.1, FluxOR thallium flux fluorescence; hits give low values; P35561;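 active = fluorescence ratio B-score at or below minus 3 SD of library scores, with starting-brightness B-score within 2 SD, cut at about -4.2 in these data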;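 note: channel flux triggered by added potassium and thallium sulfate stimulus; B-score of peak minus minimum fluorescence over baseline after thallium stimulus; more negative B-score means stronger Kir2.1 block with less thallium influx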
KCNQ1 block val: human KCNQ1 channel inhibition, validation assay. inhibition, % at 10 µM. shares compounds with KCNQ1 inh. KCNQ1 cell line, FluxOR thallium flux fluorescence. hit rate 93% among 1,600;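 active = primary screen active, with duplicate mean exceeding buffer control mean plus 3 SD of buffer wells, cut at about 28% in these data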;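 note: 0% = buffer control ratio and 100% = XE991 inhibitor control ratio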
CHO Tl flux: KCNQ1 inhibitor counter-screen hit in parental CHO cells; fluorescence ratio (Tl flux) at 10 µM; parental CHO-K1, FluxOR thallium flux fluorescence ratio; hits give low values; zero means no signal rise above baseline; shares compounds with KCNQ1 inh; hit rate 21% among 1,600;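 active = mean of duplicate thallium-flux fluorescence ratios in parental host cells more than 5 SD below the buffer control mean, cut at about 0.38 in these data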;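 note: ratio is peak minus minimum fluorescence divided by baseline fluorescence; actives read low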
KCNQ1 ephys val: confirmation of human KCNQ1 potassium channel inhibitors by electrophysiology. shares compounds with KCNQ1 inh. KCNQ1-CHO cells, automated patch clamp current. calls only at 10 µM. hit rate 20% among 490. AID 624120;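 active = KCNQ1 current drop exceeding 3 SD of negative control wells, seen in both duplicate runs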;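 note: steady state current during a 2 s step from -80 to +40 mV; negative values mean current inhibition and positive values mean potentiation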
KCNQ2 spec: selectivity of KCNQ1 inhibitors: inhibition of rat KCNQ2 channel; KCNQ2 cells, FluxOR thallium flux fluorescence; inhibition, % at 10 µM; hit rate 71% among 1,600; shares compounds with KCNQ1 inh;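 active = mean percent inhibition of the KCNQ2 thallium signal more than 5 SD above the buffer-only control wells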;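 note: KCNQ2 expressed in CHO cells; 0% = buffer control wells and 100% = XE-991 inhibitor control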
KCNQ1 KCNE1 spec: selectivity of KCNQ1 inhibitors: inhibition of human KCNQ1/KCNE1 channel; shares compounds with KCNQ1 inh; KCNQ1/KCNE1 cells, FluxOR thallium flux fluorescence; inhibition, % at 10 µM; hit rate 77% among 1,600; AID 652147;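 active = mean percent inhibition of duplicate wells above the buffer-only control mean plus 3 SD of those controls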;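 note: 0% = buffer only wells and 100% = XE-991 inhibitor control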
* hit, by the source's call; i = inactive; · = not tested or not shown; + = active, no number.

SMILES	KCNK3 block	hERG rescue	KCNQ1 inh	KCNK9 inh	KCNQ1 act	Kir21 inh	KCNQ1 block val	CHO Tl flux	KCNQ2 spec	KCNQ1 KCNE1 spec	others
O=C1c2ccccc2C(Nc2ccc3c(c2)OCO3)N1Cc1ccco1 (centres undefined)	i	-14	i	i	i	0.36	·	·	·	·
Cc1cc(=O)n(CC(=O)NC2CC2)c2c1c(C)nn2-c1ccccc1	i	-9	7*	i	i	-1.4	80*	0.46	i	94%*
CC(Oc1ccc(Br)cc1)C(=O)Nc1ccc(S(=O)(=O)NC2=NCCCCC2)cc1 (centres undefined)	i	·	·	·	·	·	·	·	·	·
Cc1cc2nc(CCN(C(=S)NCC(C)C)C3CCCC3)[nH]c2cc1C	i	-11	8*	i	i	0.56	167*	0.43	101%*	i	KCNQ1 ephys val=i
CC(C)(C)c1ccc(C2(C)NC(=O)NC2=O)cc1 (centres undefined)	i	-9	i	i	i	-0.03	·	·	·	·
CCC(=O)N(Cc1ccco1)c1nc(C(=O)Nc2ccc(Cl)cc2)c(C)s1	i	-14	9*	i	i	-0.29	88*	0.45	63%*	111%*
OC(COCc1ccccc1)CN1CCc2ccccc2C1 (centres undefined)	i	-2	i	i	i	0.7	·	·	·	·
COc1ccc(N(C(=O)Nc2ccc(Cl)cc2)C2=NCCC2)cc1	i	-10	12*	i	i	0.84	130*	0.37*	132%*	200%*
Cc1cccc(C)c1OCc1cc(C(=O)N2CCN(c3ccccc3)CC2C)no1 (centres undefined)	i	-14	8*	i	i	-1	86*	0.38*	117%*	120%*
CC(C)(C)C(C(=O)n1cccc1C#N)c1ccccc1 (centres undefined)	i	·	·	·	·	·	·	·	·	·
CN1/C(=C\C=C2/SC(=S)N(CC(=O)O)C2=O)C(C)(C)c2ccccc21	i	-44	24*	i	i	-14	+	0.044*	i	i
COc1ccc(-c2cc(-c3ccccc3)nc(Cl)n2)cc1OC	i	-6	8*	i	i	1	131*	0.45	128%*	166%*	KCNQ1 ephys val=i
CCN(CC(=O)Nc1c(F)cccc1F)C(=O)CCSc1ccc(F)cc1	i	-14	i	i	i	-0.01	·	·	·	·
O=C(Nc1cc(Cl)ccc1N1CCOCC1)c1ccc2c(c1)OCCO2	i	-6	12*	i	i	-0.17	68*	0.46	83%*	52%*
Cc1ccc(NC(=O)C2CCN(S(=O)(=O)c3c(C)nn(C)c3C)CC2)c(Cl)c1	i	-8	i	i	i	-0.51	·	·	·	·
COCCNC(=O)Cn1c(=O)n(CCCC(=O)NCc2ccc3c(c2)OCO3)c(=O)c2sccc21	i	-4	i	i	i	-1.1	·	·	·	·
CCN(CC(=O)Nc1ccccc1OC)C(=O)c1ccc(NS(=O)(=O)c2ccc(C(C)=O)cc2)cc1	i	-11	i	i	i	0.68	·	·	·	·
CSc1ccc(C(=O)C2CCCN(C(=O)c3csc(C(C)=O)c3)C2)cc1 (centres undefined)	i	-9	i	i	i	-0.07	·	·	·	·
COc1ccc(NC(=S)Nc2cccc(C(F)(F)F)c2)c(C)c1	i	-5	8*	i	i	0	99*	0.49	100%*	60%*	KCNQ1 ephys val=i
